Results on five substances are retold here after ChEMBL document CHEMBL4177589, “In silico analysis and in vitro evaluation of immunogenic and immunomodulatory properties of promiscuous peptides derived from Leishmania infantum eukaryotic initiation factor” (2017).

In one assay the test system is Splenocyte. The assay can be described thus: Induction of cell proliferation in splenocytes isolated from BALB/c mouse infected with Leishmania major MRHO/SU/59/P, zymodeme LV39 assessed as increase in [3H]-thymidine incorporation at 1 to 10 ug/ml […] and measured after 18 hrs by liquid scintillation counter method. It counts as functional, cell-based. In outline:
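Female BALB/c mice were infected subcutaneously with 2×10^6 stationary-phase L. major promastigotes. Splenocytes were taken one month later and plated in triplicate at 2×10^6 cells/mL with peptide at 1, 5 or 10. Cultures ran 96 h at 37°C, 5% CO2, with 3H-thymidine (2 µCi/mL) added for the last 18 h and read by scintillation. The result is Δcpm against medium wells; Δcpm >2000 with SI >2 counted as positive.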

The subject of assay [1] is BMDC. The assay can be described thus: Immunomodulatory activity in LPS stimulated BALB/c mouse bone marrow-derived dendritic cells assessed as increase in IL-12 level at 10 ug/ml after 24 hrs by FACS analysis (reference value: 44%). It counts as functional. For orientation: In flow cytometry, cells or beads pass a laser one at a time.
The test system of assay [2] is BMDC. The assay can be described thus: Immunomodulatory activity in […] mouse bone marrow-derived dendritic cells assessed as increase in IL-12 level at 10 ug/ml after 24 hrs by FACS analysis. It counts as functional, cell-based.
Assay [3] deals with BMDC. The assay can be described thus: Immunomodulatory activity in LPS stimulated BALB/c mouse bone marrow-derived dendritic cells assessed as increase in surface CD86 expression at 10 ug/ml after 24 hrs by FACS analysis (reference value: 58%).
Assay [4] has as its system BMDC. The experiment in a line: Immunomodulatory activity in LPS stimulated BALB/c mouse bone marrow-derived dendritic cells assessed as increase in IFN-gamma level at 10 ug/ml after 24 hrs by FACS analysis (reference value: 20%). It counts as functional.
The test system of assay [5] is BMDC. The experiment in a line: Immunomodulatory activity in LPS stimulated BALB/c mouse bone marrow-derived dendritic cells assessed as increase in IL-4 level at 10 ug/ml after 24 hrs by FACS analysis (reference value: 48%). It counts as functional.
Assay [6] relates to BMDC. The assay can be described thus: Immunomodulatory activity in […] mouse bone marrow-derived dendritic cells assessed as up-regulation of co-stimulatory molecules at 10 ug/ml after 24 hrs by FACS analysis. It counts as functional, cell-based.
Assay [7] relates to BMDC. The experiment in a line: Immunomodulatory activity in LPS stimulated BALB/c mouse bone marrow-derived dendritic cells assessed as up-regulation of TNF-alpha mRNA expression at 10 ug/ml after 2 to 12 hrs by qPCR analysis. It counts as functional, cell-based. The procedure, abridged: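 Day-9 BM-DCs (5×10^6 per group) were cultured with peptide for 2, 6 and 12 h, with LPS and medium controls. TNF-α mRNA was measured by RT and semi-quantitative PCR, and products were run on 2% agarose gels. Band densitometry was normalised to β-actin and given as arbitrary units, from three independent experiments.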

In assay [8] the test system is BMDC. The assay can be described thus: Immunomodulatory activity in […] mouse bone marrow-derived dendritic cells assessed as increase in IL-10 level at 10 ug/ml after 24 hrs by FACS analysis. It counts as functional, cell-based.
The test system of assay [9] is BMDC. The experiment in a line: Immunomodulatory activity in LPS stimulated BALB/c mouse bone marrow-derived dendritic cells assessed as increase in IL-10 level at 10 ug/ml after 24 hrs by FACS analysis (reference value: 27%). It counts as functional.
The test system of assay [10] is BMDC. The experiment in a line: Immunomodulatory activity in LPS stimulated BALB/c mouse bone marrow-derived dendritic cells assessed as increase in surface CD80 expression at 10 ug/ml after 24 hrs by FACS analysis (reference value: 26%).

Calls of active or inactive are those of the source. The calls are words filed in the database; no cut-off is given here.

H-FLDDQPGVRPIPSFDDM-OH: in the assay on Splenocyte, the outcome was Active. The result in the assay with BMDC [1] was inactive.

Turning to H-IQQRAIAPFTRGGDII-OH, the outcome with BMDC [2], with Splenocyte, with BMDC [6], in the assay with BMDC [7] and with BMDC [8] was Active. The Activity came to 77% in the assay with BMDC [3]; 40% in the assay with BMDC [4]; 64% in the assay with BMDC [5]; 65% in the assay on BMDC [1]; 43% in the assay on BMDC [9]; 43% in the assay with BMDC [10].

Take H-KPSSIQQRAIAPFTRGG-OH: in the assay on Splenocyte, the outcome was Active. Moreover, the outcome with BMDC [1] was inactive.

As for H-PKDIQVALFSATMPEEVL-OH, the result with Splenocyte was Active. For the same substance, the result in the assay on BMDC [1] was inactive.

Turning to H-TRELALQTAEVISRIGE-OH, the result in the assay with Splenocyte was Active. Besides, in the assay with BMDC [1], the result was inactive.
